From ChEMBL document CHEMBL1148651, “Potent antitumor 9-anilinoacridines and acridines bearing an alkylating N-mustard residue on the acridine chromophore: synthesis and biological activity” (J Med Chem, 2006)

Tests used:
[1] = test system: MX1; assay: Antiproliferative activity against human MX1 cell line; format: functional, cell-based
Procedure, shortened: (§1)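 Growth inhibition after 72 h continuous exposure. Solid tumour lines were read by sulforhodamine B. Six or seven concentrations per compound were tested in duplicate. IC50 came from median-effect (mass-action law) dose-effect analysis.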

[2] = test system: MX1; assay: Antitumor activity against human MX1 cell line xenografted in nude mouse at 10 mg/kg, iv after 15 days; format: functional
Procedure, shortened: (§2)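 Nude mice were implanted subcutaneously with MX-1 tumour tissue (50 µg) on day 0. Doses were given iv via the tail vein every 2 or 3 days (Q2D or Q3D schedules) in 20 µL DMSO plus 180 µL saline. Tumour volume was measured by caliper (length × width × height). Result is T/C (%) on the stated day.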

[3] = test system: Mus musculus; assay: Toxicity against nude mouse xenografted with human MX1 cell line assessed as weight loss at 10 mg/kg, iv after 13 days; format: functional
Procedure, shortened: (§3)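 MX-1 xenograft nude mice were implanted with 50 µg tissue subcutaneously on day 0. They were treated iv by tail vein every 2 or 3 days in 20 µL DMSO plus 180 µL saline. Toxicity is the maximum body weight loss (%) relative to initial pretreatment body weight, on the day indicated.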

[4] = test system: Mus musculus; assay: Toxicity against nude mouse xenografted with human MX1 cell line assessed as weight loss at 10 mg/kg, iv after 17 days; format: functional
[5] = test system: Mus musculus; assay: Toxicity against nude mouse xenografted with human MX1 cell line assessed as weight loss at 10 mg/kg, iv after 19 days; format: functional
[6] = test system: CCRF-CEM; assay: Antiproliferative activity against human taxol resistant CCRF-CEM cell line; format: functional, cell-based
Procedure, shortened: (§4)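 Leukemic CCRF-CEM parent and resistant sublines were exposed for 72 h, then given phenazine methosulfate-XTT at 37 °C for 6 h. Absorbance was read at 450 and 630 nm. Six or seven concentrations were tested in duplicate, and IC50 came from median-effect plot analysis. Resistance fold is relative to the parent CCRF-CEM IC50.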

[7] = test system: CCRF-CEM; assay: Antiproliferative activity against human vinblastine resistant CCRF-CEM cell line; format: functional, cell-based; procedure, shortened: as §4
[8] = test system: A549; assay: Antiproliferative activity against human A549 cell line; format: functional, cell-based; procedure, shortened: as §1
[9] = test system: HCT-116; assay: Antiproliferative activity against human HCT116 cell line; format: functional, cell-based; procedure, shortened: as §1
[10] = test system: CCRF-CEM; assay: Antiproliferative activity against human CCRF-CEM cell line; format: functional, cell-based
[11] = test system: MX1; assay: Antitumor activity against human MX1 cell line xenografted in nude mouse at 4 mg/kg, iv after 19 days; format: functional; procedure, shortened: as §2
[12] = test system: Mus musculus; assay: Toxicity against nude mouse xenografted with human MX1 cell line assessed as weight loss at 4 mg/kg, iv after 17 days; format: functional; procedure, shortened: as §3
[13] = test system: MX1; assay: Antitumor activity against human MX1 cell line xenografted in nude mouse at 2 mg/kg, iv after 14 days; format: functional; procedure, shortened: as §2
[14] = test system: Mus musculus; assay: Toxicity against nude mouse xenografted with human MX1 cell line assessed as weight loss at 2 mg/kg, iv after 14 days; format: functional; procedure, shortened: as §3
[15] = test system: Mus musculus; assay: Toxicity against nude mouse xenografted with human MX1 cell line assessed as weight loss at 2 mg/kg, iv after 12 days; format: functional; procedure, shortened: as §3
[16] = test system: MX1; assay: Antitumor activity against human MX1 cell line xenografted in nude mouse at 1.5 mg/kg, iv after 14 days; format: functional; procedure, shortened: as §2
[17] = test system: Mus musculus; assay: Toxicity against nude mouse xenografted with human MX1 cell line assessed as weight loss at 1.5 mg/kg, iv after 14 days; format: functional; procedure, shortened: as §3

| Compound | IC50 [1] | Activity [2] | Activity [3] | Activity [4] | Activity [5] | IC50 [6] | IC50 [7] | IC50 [8] | IC50 [9] | IC50 [10] | Activity [11] | Activity [12] | Activity [13] | Activity [14] | Activity [15] | Activity [16] | Activity [17] |
| --- | --- | --- | --- | --- | --- | --- | --- | --- | --- | --- | --- | --- | --- | --- | --- | --- | --- |
| COc1cc(N)cc(Nc2c3ccccc3nc3c(OCCN(CCCl)CCCl)cccc23)c1 | 28.1 nM | 96% | 15% | 10% | 10% | 49.8 nM | 46.9 nM | 90.2 nM | 53.8 nM | 11.9 nM | – | – | – | – | – | – | – |
| Nc1cc(CO)cc(Nc2c3ccccc3nc3ccccc23)c1 | – | – | – | – | – | – | – | 47 nM | – | – | – | – | – | – | – | – | – |
| OCc1cc(O)cc(Nc2c3ccccc3nc3c(OCCCCN(CCCl)CCCl)cccc23)c1 | 7.2 nM | – | – | – | – | 117 nM | 338 nM | 25.1 nM | 9.1 nM | 5.9 nM | – | – | – | – | – | – | – |
| Nc1cc(CO)cc(Nc2c3ccccc3nc3c(OCCCCN(CCCl)CCCl)cccc23)c1 | 2.4 nM | – | – | – | – | 40.5 nM | 111 nM | 5.3 nM | 9.5 nM | 4.2 nM | – | – | – | – | – | – | – |
| ClCCN(CCCl)CCCCOc1cccc2cc3ccccc3nc12 | 82 nM | – | – | – | – | 393 nM | 308 nM | 226 nM | 118 nM | 51.2 nM | – | – | – | – | – | – | – |
| CCOC(=O)Nc1cc(CO)cc(Nc2c3ccccc3nc3c(OCCN(CCCl)CCCl)cccc23)c1 | 55.5 nM | – | – | – | – | 126 nM | 231 nM | 94 nM | 59.5 nM | 25.7 nM | – | – | – | – | – | – | – |
| Cc1cc(N)cc(Nc2c3ccccc3nc3c(OCCN(CCCl)CCCl)cccc23)c1 | 21.9 nM | – | – | – | – | 21.7 nM | 18.8 nM | 44.9 nM | 23.2 nM | 4.1 nM | 79% | 15% | – | – | – | – | – |
| COc1cc(N)cc(Nc2c3ccccc3nc3c(OCCCCN(CCCl)CCCl)cccc23)c1 | 5.6 nM | – | – | – | – | 43.9 nM | 51.3 nM | 19 nM | 13.8 nM | 4.2 nM | – | – | 77% | 8% | – | – | – |
| CC[C@]1(O)C[C@@H]2CN(CCc3c([nH]c4ccccc34)[C@@](C(=O)OC)(c3cc4c(cc3OC)N(C)[C@H]3[C@@](O)(C(=O)OC)[C@H](OC(C)=O)[C@]5(CC)C=CCN6CC[C@]43[C@@H]65)C2)C1 [VINBLASTINE] | 2 nM | – | – | – | – | 28.7 nM | 207 nM | 1.1 nM | 0.7 nM | 0.4 nM | – | – | – | – | – | – | – |
| COc1ccc(Nc2c3ccccc3nc3c(OCCCCN(CCCl)CCCl)cccc23)cc1N | 5.6 nM | – | – | – | – | 89.9 nM | 86.5 nM | 19 nM | 8.3 nM | 5.9 nM | – | – | – | – | – | – | – |
| Nc1cc(CO)cc(Nc2c3ccccc3nc3c(OCCN(CCCl)CCCl)cccc23)c1 | 6.6 nM | – | – | – | – | 63.3 nM | 126 nM | 32.4 nM | 7.7 nM | 6.7 nM | – | – | – | – | – | – | – |
| COc1ccc(Nc2c3ccccc3nc3c(OCCN(CCCl)CCCl)cccc23)cc1N | 24.1 nM | – | – | – | – | 57.5 nM | 60.1 nM | 118 nM | 48.2 nM | 12.3 nM | – | – | – | – | – | – | – |
| ClCCN(CCCl)CCCOc1cccc2cc3ccccc3nc12 | 82.7 nM | – | – | – | – | 150 nM | 253 nM | 166 nM | 135 nM | 35.3 nM | – | – | – | – | – | – | – |
| OCc1cc(O)cc(Nc2c3ccccc3nc3c(OCCN(CCCl)CCCl)cccc23)c1 | 58 nM | – | – | – | – | 139 nM | 152 nM | 108 nM | 125 nM | 6.9 nM | – | – | – | – | – | – | – |
| Cc1ccc(N)cc1Nc1c2ccccc2nc2c(OCCCCN(CCCl)CCCl)cccc12 | 9.2 nM | – | – | – | – | 57.8 nM | 42.3 nM | 15.4 nM | 13.6 nM | 4.3 nM | – | – | 20% | – | 21% | – | – |
| Cc1ccc(N)cc1Nc1c2ccccc2nc2c(OCCN(CCCl)CCCl)cccc12 | 7.1 nM | – | – | – | – | 46.5 nM | 31.2 nM | 31.6 nM | 9 nM | 8 nM | – | – | – | – | – | – | – |
| Cc1cc(N)cc(Nc2c3ccccc3nc3c(OCCCCN(CCCl)CCCl)cccc23)c1 | 10 nM | – | – | – | – | 61.1 nM | 54.5 nM | 8.9 nM | 9.1 nM | 3.7 nM | – | – | – | – | – | 6% | 8% |
| CC(=O)O[C@H]1C(=O)[C@@]2(C)[C@H]([C@H](OC(=O)c3ccccc3)[C@]3(O)C[C@H](OC(=O)[C@H](O)[C@@H](NC(=O)c4ccccc4)c4ccccc4)C(C)=C1C3(C)C)[C@]1(OC(C)=O)CO[C@@H]1C[C@@H]2O [PACLITAXEL] | 22.5 nM | – | – | – | – | 484 nM | 1730 nM | 2.1 nM | – | 1.1 nM | – | – | – | – | – | – | – |
| ClCCN(CCCl)CCOc1cccc2cc3ccccc3nc12 | 70.8 nM | – | – | – | – | 117 nM | 163 nM | 137 nM | 94.9 nM | 37.6 nM | – | – | – | – | – | – | – |
